# UPR XBP1 act: activators of adaptive arm of unfolded protein response (XBP1) | CHO-XBP1 luciferase reporter, IRE1-XBP1 UPR activation, luminescence; percent of tunicamycin response, DMSO as zero | activation, % at 20 µM | hit rate 0.33% among 330,000 | AID 463104;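 active = versus positive control, 20 µM dose yields 30% or more activation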;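 note: 100% = tunicamycin at 10 µg/mL and 0% = DMSO only wells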
#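 Material: CHO cell line with stable XBP1 luciferase reporter; schedule: 16-18 h cell attachment at 37 °C, then 6 h compound exposure; signal: glow luminescence from Steady-Glo reagent; medium: serum-containing F12 medium, 10% FBS; benchmarks: tunicamycin 10 µg/mL and vehicle-only wells; read-out: percent activation relative to tunicamycin reference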
# UPR CHOP act: activators of apoptotic arm of unfolded protein response (CHOP) | CHO-CHOP luciferase reporter, UPR activation, luminescence; percent of tunicamycin response over DMSO baseline | activation, % at 10 µM | hit rate 0.34% among 330,000;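 active = at 10 µM dose, activation of 40% or more, normalized to positive control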;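 note: 100% = tunicamycin at 10 µg/mL and 0% = DMSO alone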
#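 Dosing – one dose, 10 µM in 0.5% DMSO · System – CHO-CHOP cells, stable luciferase reporter of PERK-eIF2a-CHOP signalling · Input – 500 cells/well · Control set – tunicamycin 10 µg/mL final as positive, DMSO-only wells as negative · Timing – 6 h compound treatment, 37 °C · Measure – % activation vs tunicamycin · Technique – luminescence read with Steady-Glo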
# TLR4-MyD88 BLA: inhibitors of human TLR4-MyD88 binding; HeLa CL3-4 TLR4/MyD88 BLA complementation, FRET ratio; inhibition, % at 8.4 µM; hit rate 0.18% among 200,000; in the data active = inhibition above about 25%;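 note: 0% = vehicle and 100% = reference inhibitor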
# TLR9-MyD88 inh: TLR9-MyD88 interaction inhibition; CHO BLA complementation TLR9-MyD88, CCF4 FRET ratio; Q9NR96+Q99836; hit rate 0.21% among 340,000; inhibition, % at 4.98 µM;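 active = inhibition above the mean over all tested compounds plus 3 SD, cut at about 21% in these data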;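 note: 0% = DMSO only wells and 100% = clavulanate BLA inhibitor control wells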
# Target sequence (Q99836 whole entry, looked up): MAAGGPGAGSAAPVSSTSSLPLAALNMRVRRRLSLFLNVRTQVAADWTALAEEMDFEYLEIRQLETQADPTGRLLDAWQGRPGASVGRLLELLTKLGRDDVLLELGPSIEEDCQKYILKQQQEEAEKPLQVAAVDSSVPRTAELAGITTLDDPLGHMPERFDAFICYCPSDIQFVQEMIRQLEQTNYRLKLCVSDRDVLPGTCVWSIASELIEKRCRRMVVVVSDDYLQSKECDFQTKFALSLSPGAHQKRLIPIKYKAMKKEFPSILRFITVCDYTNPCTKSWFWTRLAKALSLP
# Target sequence (Q9NR96 whole entry, looked up): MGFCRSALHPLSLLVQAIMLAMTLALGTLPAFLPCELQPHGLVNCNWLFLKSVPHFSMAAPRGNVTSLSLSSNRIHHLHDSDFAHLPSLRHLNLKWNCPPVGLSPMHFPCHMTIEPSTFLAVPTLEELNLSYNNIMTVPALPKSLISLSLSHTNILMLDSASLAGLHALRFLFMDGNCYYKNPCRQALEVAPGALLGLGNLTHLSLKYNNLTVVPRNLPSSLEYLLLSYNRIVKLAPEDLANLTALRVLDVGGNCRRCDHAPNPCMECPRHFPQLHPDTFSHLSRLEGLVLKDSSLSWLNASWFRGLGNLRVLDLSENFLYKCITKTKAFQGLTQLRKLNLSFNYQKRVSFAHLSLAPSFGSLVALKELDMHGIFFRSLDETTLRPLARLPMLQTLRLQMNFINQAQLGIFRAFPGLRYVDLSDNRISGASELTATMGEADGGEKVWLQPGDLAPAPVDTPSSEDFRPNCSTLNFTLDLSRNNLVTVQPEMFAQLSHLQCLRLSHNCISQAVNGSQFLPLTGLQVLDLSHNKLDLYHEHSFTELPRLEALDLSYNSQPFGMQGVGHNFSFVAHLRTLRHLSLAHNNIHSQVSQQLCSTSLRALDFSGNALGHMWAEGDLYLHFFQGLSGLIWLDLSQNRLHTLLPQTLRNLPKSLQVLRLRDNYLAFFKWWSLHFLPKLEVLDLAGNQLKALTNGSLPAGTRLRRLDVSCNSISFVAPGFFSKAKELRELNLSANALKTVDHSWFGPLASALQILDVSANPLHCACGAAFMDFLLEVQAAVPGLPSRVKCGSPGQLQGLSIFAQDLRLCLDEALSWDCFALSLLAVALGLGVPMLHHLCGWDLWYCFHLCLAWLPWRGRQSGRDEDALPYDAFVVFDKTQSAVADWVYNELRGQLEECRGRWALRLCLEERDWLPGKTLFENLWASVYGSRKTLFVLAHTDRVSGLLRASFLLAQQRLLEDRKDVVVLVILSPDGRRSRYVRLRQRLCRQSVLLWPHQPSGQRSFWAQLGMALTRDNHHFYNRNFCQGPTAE
# NOD2-RIPK2 inh: NOD2-RIPK2 protein interaction inhibition; O43353; CHO BLA complementation NOD2-RIPK2, CCF4 ratio; inhibition, % at 4.98 µM; AID 624267; hit rate 0.38% among 360,000; in the data active = inhibition above about 21%;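 note: 0% = vehicle only and 100% = reference blocker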
# CHOP inhibitor: CHOP inhibition in unfolded protein response. AID 2732. inhibition, % at 10 µM. CHO-K1 CHOP-promoter luciferase, tunicamycin-induced, 15-18 h. hit rate 3.8% among 220,000;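 active = compounds that reduced the stress-induced luciferase reporter signal by more than about 70% of percent inhibition, limit read from the data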;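 note: 0% = tunicamycin plus vehicle and 100% = wells without tunicamycin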
# * marks the source's active call; other numbers are inactive results; · = not tested or not shown. This excerpt belongs to a sample that is enriched for hits.
SMILES,UPR XBP1 act,UPR CHOP act,TLR4-MyD88 BLA,TLR9-MyD88 inh,NOD2-RIPK2 inh,CHOP inhibitor
Cc1ccc(OCc2nc(C#N)c(NCc3ccc4c(c3)OCO4)o2)cc1,-1,1,6,-7,-3,8
CC(C)c1ccc(Nc2nc(Cl)nc(NCc3ccco3)n2)cc1,3,1,·,-12,2,79*
Cc1c(Nc2ncccc2C(=O)O)cccc1C(F)(F)F,-1,0,·,-10,-7,·
Cc1cc(-c2csc(N)n2)c(C)n1CCC(C)C,2,-4,-7,-8,3,79*
CCCCN(C(=O)c1ccc(S(=O)(=O)N(C)C)cc1)c1nc2ccccc2s1,-3,2,11,-1,2,71*
Cc1ccccc1OCc1nc(-c2ccc(Br)o2)no1,6,4,2,9,-6,84*
CCOC(=O)Cc1csc(NC(=O)c2cc3c(s2)CCCC3)n1,-2,0,-7,-2,3,38
Cc1ccc2nc(C(Cl)(Cl)Cl)nc(N/N=C/c3ccc([N+](=O)[O-])cc3)c2c1,·,·,·,-4,-1,·
COC(=O)c1cc(CN2CCN(c3ccccc3C)CC2)ccc1O,-2,-3,1,0,-8,72*
O=C(COC(=O)CC12CC3CC(CC(Br)(C3)C1)C2)NC(=O)NCc1ccco1,-3,-2,-9,-3,1,71*
Cc1noc(-c2ccc(Cl)cc2)c1C(=O)O/N=C(\N)c1ccc(C(C)(C)C)cc1,-3,3,·,-7,-11,80*
c1ccc(-c2nc(CSc3nnc(-c4cccs4)o3)cs2)cc1,2,0,10,-3,-12,-25
Cc1[nH]c2ccccc2c1C(=O)NS(=O)(=O)Nc1ccc(Cl)cc1,-1,1,-20,6,-4,31
COc1cc(NC(=O)c2cccnc2)ccc1-c1cc2ccccc2oc1=O,-2,2,3,·,·,77*
Cc1cccc(N(C)C(=O)C2CCCN2S(=O)(=O)c2cccc3nsnc23)c1 (stereo not drawn),-1,2,·,-1,-3,3
Cc1ccc(C(=O)/C=C/Nc2cccc(O)c2)cc1,-9,-5,3,-3,2,60
CCN(CC(=O)Nc1ccccc1OC)C(=O)CN1C(=O)NC(C)(c2ccc3ccccc3c2)C1=O (stereo not drawn),·,·,·,8,2,·
OC[C@@H]1CN(Cc2ccncc2)C[C@H](n2cnc3c(N4CCCC4)ncnc32)O1,·,·,·,·,4,·
CCN1CCN(C(c2cccs2)C(C)NS(=O)(=O)c2ccc(F)cc2)CC1 (stereo not drawn),-4,0,-7,-1,-1,73*
CCC1CCCCN1c1nc(-c2cccc(OC)c2O)nc2ccccc12 (stereo not drawn),-2,1,3,-9,1,34
O=C(CC(NC(=O)c1ccccc1)c1ccccc1)NCc1ccccc1 (stereo not drawn),-2,-1,·,-4,-10,·
O=C1c2cccc3c(N4CCCCC4)ccc(c23)C(=O)N1c1ccccn1,-3,0,16,7,6,20
COc1ccccc1CNC(=O)c1ccc2ccccc2n1,1,0,·,0,-2,·
CC(C)CNC(=O)CSc1nnc(-c2ccccn2)n1Cc1ccccc1,-2,-3,-1,-3,3,71*
CCc1ccc(Nc2nnc(SCn3nnc4ccccc4c3=O)s2)cc1,-1,1,-3,-6,4,82*
SMILES,UPR XBP1 act,UPR CHOP act,TLR4-MyD88 BLA,TLR9-MyD88 inh,NOD2-RIPK2 inh,CHOP inhibitor
COC(=O)C1=C(CSc2nc3ccccc3o2)NC(=O)NC1c1cc(C)ccc1C (stereo not drawn),-4,-1,-13,-2,-1,80*
CON(C)C(=O)CC(CNC(=O)OC(C)(C)C)c1ccc(Cl)cc1 (stereo not drawn),3,0,·,-10,2,·
C/C=C/CSc1nc2c(c(=O)[nH]c(=O)n2C)n1Cc1ccc(C)cc1,5,2,-10,2,1,86*
O=S1(=O)C=C[C@H](COCc2ccccc2)N1,·,·,·,·,-1,·
O=S(=O)(c1cccc(C(F)(F)F)c1)N1CCN(CC(O)COCc2ccccc2)CC1 (stereo not drawn),-2,-3,·,12,-6,·
OCCC1CN(CCCc2ccccc2)CCN1Cc1ccc(F)cc1 (stereo not drawn),-3,-2,·,-11,-5,·
COc1cc(-c2nnc(SC(C)C(=O)Nc3c(C)n(C)n(-c4ccccc4)c3=O)o2)cc(OC)c1OC (stereo not drawn),-2,1,-12,4,0,-6
CC(=O)Nc1cc(-c2cccc(C(=O)NCCN(C)C)c2)cn2c(-c3ccc(C(C)=O)cc3)cnc12,·,·,·,·,6,·
Cc1ccc(-c2n[nH]c(=S)n2/N=C/C=C\c2ccccc2[N+](=O)[O-])cc1,-1,0,-8,1,-3,91*
Cc1ccc(NC(=O)CCCSc2nc3ccccc3[nH]2)cc1,-1,2,-13,-6,-6,30
CS(=O)(=O)N(CC(=O)N1CCN(c2ccccc2)CC1)c1ccc(Cl)c(C(F)(F)F)c1,-1,0,7,-5,3,76*
O=C1C(Cl)=C(N2CCC(C(=O)O)CC2)C(=O)c2ccccc21,-1,2,·,5,-6,18
CCOc1ccc(OCc2cccc(C(=O)N3CCOCC3)c2)cc1,-10,-10,-3,-38,7,86*
O=C(NC1CCCCC1)C(c1cccnc1)N(C(=O)CCl)c1cccc(Cl)c1 (stereo not drawn),-6,9,17,-2,-4,109*
Cc1ccc(Nc2cc(C)c3ccc(O)cc3n2)cc1C,3,2,·,-3,0,79*
CC(C)c1ccc(N=C(N)N=C(N)N)cc1,-1,-1,-9,-2,-13,-12
CCCCCCC(=O)N/N=C/c1ccc(Br)cc1,-1,2,1,10,1,93*
CC(=O)Nc1ccc(C(=O)OCc2ccc(Cl)c(Cl)c2)cc1,0,2,-2,1,3,8
CCOc1ccc(-c2cc(NC(=O)Cn3ncc4c3-c3ccccc3OC4)on2)cc1OCC,-2,0,-8,4,-1,100*
Nc1ccc(-c2n[nH]c(=O)c3ccccc23)cc1N,-3,-2,0,4,1,19
CCCCCc1cc(=O)oc2c(C(CCN3CCCCC3)c3ccc4c(c3)OCO4)c(OC)cc(OC)c12 (stereo not drawn),3,8,·,0,16,88*
COc1ccc2nc(NC(=O)c3sc4nc(C)cc(C)c4c3N)sc2c1,15,9,·,7,-10,74*
S=c1[nH]nc(C2CCCCC2)n1/N=C/c1ccccc1,1,-1,·,-2,-1,·
O=C(N/N=C\C=C\c1ccco1)c1cc(-c2ccc3ccccc3c2)n[nH]1,5,5,-2,2,-1,80*

# Assay outcomes from PubChem.
